3 compounds from ChEMBL document CHEMBL4033606, “Ulapualides C-E Isolated from a Hawaiian Hexabranchus sanguineus Egg Mass” (J Nat Prod, 2017) can be followed below.

Calls of active or inactive are those of the source. The rule behind the calls is not given here.

Assay [1] has as its system MDA-MB-231. In words: Cytotoxicity against human MDA-MB-231 cells incubated for 72 hrs by CyQuant NF cell proliferation assay. Format: functional, cell-based. The note with it: MDA-MB-231, 72 h. Put shortly:
(§1)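 Cells seeded at 4,000 per well and treated 20 h later with serially diluted compounds for 72 h at 37 °C, 5% CO2. Medium containing penicillin 100 U/mL and streptomycin 100 μg/mL. Medium then replaced with CyQuant NF dye-binding solution for 60 min at 37 °C and fluorescence read on a plate reader. Triplicates in two independent trials. IC50 reported. In the second trial, sample concentration was set by colorimetry against a standard curve.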

Assay [2] concerns DU-145. Briefly: Cytotoxicity against human DU145 cells incubated for 72 hrs by CyQuant NF cell proliferation assay. Format: functional, cell-based. The note with it: DU-145, 72 h. The procedure, abridged:
as §1

For assay [3], the system named is A549. Briefly: Cytotoxicity against human A549 cells incubated for 72 hrs by CyQuant NF cell proliferation assay. The conditions noted are these: A549, 72 h. Format: functional, cell-based. Put shortly: as §1
Assay [4] addresses Beta-secretase 1 (Homo sapiens) (UniProt P56817). In words: Inhibition of BACE1 (unknown origin) up to 30 uM.

Chain of Beta-secretase 1 (Homo sapiens) (P56817 whole entry): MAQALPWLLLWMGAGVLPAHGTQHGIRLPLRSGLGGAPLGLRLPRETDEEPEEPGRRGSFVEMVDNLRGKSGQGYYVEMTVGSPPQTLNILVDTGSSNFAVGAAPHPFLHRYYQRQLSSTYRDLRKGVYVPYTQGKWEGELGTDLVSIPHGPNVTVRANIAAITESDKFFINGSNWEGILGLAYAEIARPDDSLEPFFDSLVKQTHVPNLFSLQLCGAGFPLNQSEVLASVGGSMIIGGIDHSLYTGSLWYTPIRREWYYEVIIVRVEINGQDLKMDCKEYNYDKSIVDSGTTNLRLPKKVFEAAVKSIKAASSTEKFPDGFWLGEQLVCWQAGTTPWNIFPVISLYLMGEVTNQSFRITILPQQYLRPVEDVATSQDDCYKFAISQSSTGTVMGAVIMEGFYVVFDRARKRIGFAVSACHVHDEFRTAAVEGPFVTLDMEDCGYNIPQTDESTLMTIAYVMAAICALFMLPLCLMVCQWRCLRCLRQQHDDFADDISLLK

For `COCC(OC)C(=O)OC(CCC(C)C(CC1OC(=O)CC(O)CCCC(=O)CC(C)c2coc(n2)-c2coc(n2)-c2coc(n2)/C=C/CC(OC)C1C)OC)C(C)C(OC(C)=O)C(C)/C=C/N(C)C=O` (stereo unspecified), the results for the IC50 in assay [1], in assay [2] and in assay [3] were 290 nM, 280 to 340 nM and 260 to 330 nM, respectively. Further, the inhibition entry in assay [4] is “inactive”.
With `COC(CC1OC(=O)CC(O)CCCC(=O)CC(C)c2coc(n2)-c2coc(n2)-c2coc(n2)/C=C/CC(OC)C1C)C(C)CCC(O)C(C)C(OC(C)=O)C(C)/C=C/N(C)C=O` (stereo unspecified), the results for the IC50 in assay [1], in assay [2] and in assay [3] were 580 to 760 nM, 760 to 850 nM and 600 to 680 nM, respectively.
In the case of `CO[C@H]1C/C=C/c2nc(co2)-c2nc(co2)-c2nc(co2)[C@@H](C)CC(=O)CCC[C@H](O)CC(=O)O[C@@H](C[C@H](OC)[C@@H](C)CCC(=O)[C@H](C)[C@H](OC(C)=O)[C@H](C)/C=C/N(C)C=O)[C@@H]1C`, the IC50 in assay [1] was 230 to 250 nM; in assay [2], 250 to 260 nM; in assay [3], 280 to 290 nM. In addition, the inhibition entry in assay [4] is “inactive”.
